Here are results for 45 compounds from ChEMBL document CHEMBL1137383, “New efficient substrates for semicarbazide-sensitive amine oxidase/VAP-1 enzyme: analysis by SARs and computational docking” (J Med Chem, 2006).

Activity calls are given as the source filed them. No cut-off for these calls is given here.

Assay [1] deals with T1, Amine oxidase [copper-containing] 3 (Mus musculus) (UniProt O70423).
T1 sequence (whole entry): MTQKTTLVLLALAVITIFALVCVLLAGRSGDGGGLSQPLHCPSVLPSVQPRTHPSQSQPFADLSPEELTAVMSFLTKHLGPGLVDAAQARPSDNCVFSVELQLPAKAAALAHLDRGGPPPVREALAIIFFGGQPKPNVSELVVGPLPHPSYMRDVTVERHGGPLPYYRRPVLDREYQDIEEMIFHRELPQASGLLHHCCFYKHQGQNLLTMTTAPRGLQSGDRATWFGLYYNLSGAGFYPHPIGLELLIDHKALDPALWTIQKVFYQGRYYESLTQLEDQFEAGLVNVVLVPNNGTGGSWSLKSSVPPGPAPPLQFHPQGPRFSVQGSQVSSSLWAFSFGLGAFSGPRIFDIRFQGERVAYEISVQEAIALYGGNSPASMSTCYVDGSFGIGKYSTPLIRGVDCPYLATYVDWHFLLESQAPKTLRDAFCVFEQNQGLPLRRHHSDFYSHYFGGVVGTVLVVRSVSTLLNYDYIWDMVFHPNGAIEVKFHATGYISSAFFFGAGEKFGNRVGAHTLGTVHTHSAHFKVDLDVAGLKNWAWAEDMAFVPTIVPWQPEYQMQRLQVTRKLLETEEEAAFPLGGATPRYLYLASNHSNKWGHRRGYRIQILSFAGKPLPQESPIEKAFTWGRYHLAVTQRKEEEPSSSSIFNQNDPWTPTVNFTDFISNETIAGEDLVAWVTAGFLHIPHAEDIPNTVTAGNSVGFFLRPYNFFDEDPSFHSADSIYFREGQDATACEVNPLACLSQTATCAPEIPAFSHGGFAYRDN
The experiment in a line: Activity of mouse SSAO measured as hydrogen peroxide production at 100 uM relative to benzylamine oxidation. Type of assay: functional. Summed up: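 Mouse adipose tissue membranes (Swiss mice, 1 µg protein/assay) in 0.2 mol/L phosphate buffer pH 7.4, 50 min at 37 °C; amine at 100 µM added with HRP/Amplex Red. H2O2 fluorescence (ex 545/em 590) vs H2O2 standard curve, minus 250 µM semicarbazide (20 min preincubation) background. Mean percentage relative to benzylamine-derived H2O2.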

The target of assay [2] is T2, Amine oxidase [copper-containing] 3 (Homo sapiens) (UniProt Q16853).
T2 sequence (whole entry): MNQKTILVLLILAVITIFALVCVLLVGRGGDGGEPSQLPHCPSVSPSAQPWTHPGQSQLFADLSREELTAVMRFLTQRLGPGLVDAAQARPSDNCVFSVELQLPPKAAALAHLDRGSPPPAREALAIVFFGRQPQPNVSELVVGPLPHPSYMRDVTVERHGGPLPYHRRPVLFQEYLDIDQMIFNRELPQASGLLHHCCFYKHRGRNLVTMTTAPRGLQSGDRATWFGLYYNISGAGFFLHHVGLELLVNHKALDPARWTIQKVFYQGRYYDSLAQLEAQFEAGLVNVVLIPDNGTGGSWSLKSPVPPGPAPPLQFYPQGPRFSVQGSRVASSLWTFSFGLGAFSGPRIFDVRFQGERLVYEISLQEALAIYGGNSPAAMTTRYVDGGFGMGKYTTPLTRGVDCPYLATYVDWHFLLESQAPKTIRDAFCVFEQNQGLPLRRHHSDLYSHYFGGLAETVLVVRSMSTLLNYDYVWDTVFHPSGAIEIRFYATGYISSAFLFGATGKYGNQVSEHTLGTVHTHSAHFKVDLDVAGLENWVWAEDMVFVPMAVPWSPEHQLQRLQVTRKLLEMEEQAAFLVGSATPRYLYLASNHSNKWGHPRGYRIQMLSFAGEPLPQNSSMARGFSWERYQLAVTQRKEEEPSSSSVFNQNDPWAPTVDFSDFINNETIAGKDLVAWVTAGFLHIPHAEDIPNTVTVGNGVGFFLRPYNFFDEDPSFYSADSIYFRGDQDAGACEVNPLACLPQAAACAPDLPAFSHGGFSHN
Description: Activity of human SSAO measured as hydrogen peroxide production at 1 mM relative to benzylamine oxidation. Type of assay: functional. The method in brief: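 Human recombinant VAP-1 (0.1 µg protein/assay) in 0.2 mol/L phosphate buffer pH 7.4, 50 min at 37 °C; amine at 1 mM added with HRP/Amplex Red mix. H2O2 fluorescence (ex 545/em 590) read every 5 min, quantified against H2O2 standard curve; semicarbazide-preincubated (250 µM, 20 min) background subtracted. Mean percentage relative to benzylamine-derived H2O2.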

Assay [3] relates to Adipocyte. The experiment in a line: Stimulation of glucose transport in mouse adipocytes at 1 mM in presence of sodium orthovanadate. Type of assay: functional, cell-based. Summed up: (§1)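 Adipocytes from internal fat pads of male Swiss mice (30-35 g), collagenase-isolated, incubated 45 min at 37 °C with amine ± 1 mM sodium orthovanadate (± 1 mM semicarbazide); then 2-deoxy-D-[3H]glucose (0.1 mM final) uptake over 10 min. Two experiments in triplicate, mean ± SEM.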

For assay [4], the system named is Adipocyte. Description: Stimulation of glucose transport in mouse adipocytes at 0.1 mM in presence of sodium orthovanadate. Type of assay: functional, cell-based. Summed up:
as §1

In the case of `NCc1cccc(CNC(=O)c2ccc(O)cc2O)c1`, the Activity in assay [1] and in assay [2] was 0% each time.
`C=CCOC(=O)NCc1cccc(CN)c1`: the Activity in assay [1] was 49%; in assay [2], 21%.
For the compound `NCc1ccc(OC(F)(F)F)cc1OC(F)(F)F`, the Activity in assay [1] and in assay [2] was 0% in each case.
Take `CC(C)(C)c1ccc(CN)cc1`: the Activity was found to be 1% in assay [1] and 0% in assay [2].
On to `COc1cc(F)cc(CN)c1`, for which the Activity in assay [1] worked out at 4.86%; in assay [2], 2.53%.
As to `NCCCCc1ccccc1`, the Activity in assay [1] stood at 71%; in assay [2] it was 166%. The result in the assay with Adipocyte [3] and in the assay with Adipocyte [4] was Active.
Regarding `CC(C)c1ccc(CN)cc1`, the Activity in assay [1] and in assay [2] was 0% each time.
As for `NCc1ccc(C(F)(F)F)cc1`, the Activity in assay [1] turned out to be 35%; in assay [2], 4%.
Taken in the same sequence, the figures for `NCc1ccc(F)cc1` were 127% and 134%.
Regarding `NCc1c(O)ccc2ccccc12`, the Activity in assay [1] and in assay [2] was 0% each time.
Take `NCc1ccccc1F`: the Activity in assay [1] was found to be 44%; in assay [2], 1.3%.
Regarding `COc1cc(CN)cc(OC)c1`, the Activity was determined as 0.75% in assay [1] and 0% in assay [2].
The like results for `NCCOc1ccccc1` were, in that order, 14.6% and 17.9%.
The like results for `CCCCc1ccc(CN)cc1` were, in that order, 24% and 5%.
Taken in the same sequence, the figures for `NCc1ccc(-c2ccccc2)cc1` were 3.77% and 0%.
In the case of `NCc1cccc([N+](=O)[O-])c1O`, the Activity came out at 5.47% in assay [1] and 0.11% in assay [2].
In the case of `CC(=O)N[C@H](C(=O)NCc1cccc(CN)c1)c1ccccc1`, the Activity was found to be 13% in assay [1] and 2% in assay [2].
Taken in the same sequence, the figures for `Cc1ccc(S(=O)(=O)NCc2cccc(CN)c2)cc1` were 14% and 12%.
For the compound `Cc1ccc(CN)cc1F`, the Activity in assay [1] turned out to be 133%; in assay [2], 88%.
As for `NCc1cccc(CNC(=O)CI)c1`, the Activity turned out to be 61% in assay [1] and 38% in assay [2].
Taken in the same sequence, the figures for `NCCc1ccccc1` were 19% and 21%.
As for `COc1ccc(CCN)cc1OC`, the Activity in assay [1] stood at 3.8%; in assay [2], 0%.
The like results for `NCc1cccc(CNC(=O)c2ccc(O)cc2)c1` were, in that order, 26% and 5%.
On to `NCc1cccc(CN)c1`, for which the Activity in assay [1] and in assay [2] was 0% in each case.
Regarding `NCc1ccc(C(=O)NCc2cccc(CN)c2)cc1`, the values for the Activity in assay [1] and in assay [2] were 12% and 17%, respectively.
The like results for `COc1ccc(CN)c2ccccc12` were, in that order, 0% and 0.7%.
In the case of `NCc1ccccc1`, the Activity in assay [1] and in assay [2] was 100% throughout. The result in the assay with Adipocyte [3] and in the assay on Adipocyte [4] was Active.
For `CC(=O)NCc1cccc(CN)c1`, the Activity worked out at 16% in assay [1] and 3% in assay [2].
Consider `CCC(=O)NCc1cccc(CN)c1`, for which the Activity was determined as 27% in assay [1] and 4% in assay [2].
The like results for `NCCc1ccc(O)c(O)c1` were, in that order, 0% and 0%.
The like results for `CCc1ccc(CN)cc1` were, in that order, 26% and 14%.
In the case of `NCc1ccc(CN)cc1`, the Activity in assay [1] and in assay [2] was 0% throughout.
On to `COc1cccc2[nH]cc(CCN)c12`, for which the Activity in assay [1] is 5.54%; in assay [2] it was 0%.
Taken in the same sequence, the figures for `NCc1ccc(O)c(Br)c1` were 0% and 0%.
The like results for `Cc1ccc(CN)cc1` were, in that order, 0% and 0%.
Taken in the same sequence, the figures for `CC(N)c1cccc2ccccc12` (centres undefined) were 0% and 11%.
Turning to `COc1ccc(CN)cc1`, the Activity in assay [1] stood at 4.56%; in assay [2], 0%.
Taken in the same sequence, the figures for `COc1ccc(O)c(CN)c1` were 0% and 0%.
The like results for `NCCCc1ccccc1` were, in that order, 40% and 44%.
The like results for `NCc1cccc(CNC(=O)c2ccccc2)c1` were, in that order, 58% and 17%.
`NCc1cccc(CNC(=O)c2ccc(Br)cc2)c1`: the values for the Activity in assay [1] and in assay [2] were 46% and 16%, respectively.
The like results for `NCCc1ccc(F)cc1` were, in that order, 18% and 35%.
As for `NCc1ccc(OC(F)(F)F)cc1`, the values for the Activity in assay [1] and in assay [2] were 66.2% and 0%, respectively.
For the compound `NCc1ccc(C(=O)O)cc1`, the Activity was determined as 4.06% in assay [1] and 0% in assay [2].
For `NCc1ccc(OCc2ccccc2)cc1`, the Activity in assay [1] and in assay [2] was 0% throughout.
